Reference: ChEMBL document CHEMBL1122153, “Novel dimeric derivatives of leucomycins and tylosin, sixteen-membered macrolides” (1982)
≈ marks a conversion by molar mass, not a printed value.

Assays:
Format in all cases: functional
Klebsiella pneumoniae = assay: Minimum inhibitory concentration (MIC) required to inhibit the growth of Klebsiella pneumoniae PCI 602 using nutrient agar as growth medium
Escherichia coli [1] = assay: Minimum inhibitory concentration (MIC) required to inhibit the growth of Escherichia coli NIHJ using nutrient agar as growth medium
Bacillus subtilis = assay: Minimum inhibitory concentration (MIC) required to inhibit the growth of Bacillus subtilis PCI 219 by using nutrient agar as growth medium
Staphylococcus aureus = assay: Minimum inhibitory concentration (MIC) required to inhibit the growth of Staphylococcus aureus FDA 209P by using nutrient agar as growth medium
Escherichia coli [2] = assay: Inhibition of 10,11,12,13-[3H]tetrahydroleucomycin A3 binding to Escherichia coli Ribosome; settings: read-out: ID50
In short: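 Competition binding of [3H]tetrahydroleucomycin A3 to E. coli ribosomes. ID50 is the concentration of test agent giving 50% inhibition of radioligand binding.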

Micrococcus luteus = assay: Minimum inhibitory concentration (MIC) required to inhibit the growth of Sarcina lutea PCI 1001 by using nutrient agar as growth medium

MIC (Klebsiella pneumoniae) | MIC (Escherichia coli [1]) | MIC (Bacillus subtilis) | MIC (Staphylococcus aureus) | IC50 (Escherichia coli [2]) | MIC (Micrococcus luteus) | Structure (SMILES)
> 100 µg/mL | > 100 µg/mL | 12.5 µg/mL (≈ 8.18 µM) | 50 µg/mL (≈ 32.7 µM) | 0.02 µg/mL (≈ 0.0131 µM) | 12.5 µg/mL (≈ 8.18 µM) | CCCC(=O)OC1C(C)OC(OC2C(C)OC(O[C@@H]3[C@H](CCNCC[C@H]4C[C@@H](C)[C@@H](O)/C=C/C=C/C[C@@H](C)OC(=O)C[C@@H](O)[C@H](OC)[C@H]4OC4OC(C)C(OC5CC(C)(O)C(OC(=O)CCC)C(C)O5)C(N(C)C)C4O)C[C@H](C)[C@H](O)/C=C/C=C/C[C@H](C)OC(=O)C[C@H](O)[C@H]3OC)C(O)C2N(C)C)CC1(C)O (some centres undefined)
25 µg/mL (≈ 32.4 µM) | 25 µg/mL (≈ 32.4 µM) | 0.2 µg/mL (≈ 0.259 µM) | < 0.1 µg/mL | 0.0012 µg/mL (≈ 0.00155 µM) | < 0.1 µg/mL | CCCC(=O)OC1C(C)OC(OC2C(C)OC(O[C@H]3[C@@H](CC=O)C[C@@H](C)[C@@H](O)/C=C/C=C/C[C@@H](C)OC(=O)C[C@@H](O)[C@@H]3OC)C(O)C2N(C)C)CC1(C)O (some centres undefined)
> 100 µg/mL | > 100 µg/mL | 25 µg/mL (≈ 27.3 µM) | 50 µg/mL (≈ 54.5 µM) |  | 6.25 µg/mL (≈ 6.81 µM) | CC[C@H]1OC(=O)C[C@@H](O)[C@H](C)[C@@H](OC2OC(C)C(OC3CC(C)(O)C(O)C(C)O3)C(N(C)C)C2O)[C@@H](CCN)C[C@@H](C)C(=O)/C=C/C(C)=C/C1COC1OC(C)C(O)C(OC)C1OC (some centres undefined)
50 µg/mL (≈ 60.4 µM) | 50 µg/mL (≈ 60.4 µM) | 0.4 µg/mL (≈ 0.483 µM) | 0.4 µg/mL (≈ 0.483 µM) |  | < 0.1 µg/mL | CO[C@@H]1[C@@H](OC2OC(C)C(OC3CC(C)(O)C(OC(=O)CC(C)C)C(C)O3)C(N(C)C)C2O)[C@@H](CC=O)C[C@@H](C)[C@@H](O)/C=C/C=C/C[C@@H](C)OC(=O)C[C@H]1OC(C)=O (some centres undefined)
100 µg/mL (≈ 65.4 µM) | 50 µg/mL (≈ 32.7 µM) | 25 µg/mL (≈ 16.4 µM) | 3.12 µg/mL (≈ 2.04 µM) |  | 0.78 µg/mL (≈ 0.51 µM) | CC[C@@H]1OC(=O)C[C@H](O)[C@@H](C)[C@H](OC2OC(C)C(O)C(N(C)C)C2O)[C@H](CCNCC[C@H]2C[C@@H](C)C(=O)/C=C/C(C)=C/C(COC3OC(C)C(O)C(OC)C3OC)[C@@H](CC)OC(=O)C[C@@H](O)[C@H](C)[C@H]2OC2OC(C)C(O)C(N(C)C)C2O)C[C@H](C)C(=O)/C=C/C(C)=C/C1COC1OC(C)C(O)C(OC)C1OC (some centres undefined)
> 100 µg/mL | > 100 µg/mL | 6.25 µg/mL (≈ 3.81 µM) | 100 µg/mL (≈ 60.9 µM) | 0.1 µg/mL (≈ 0.0609 µM) | 25 µg/mL (≈ 15.2 µM) | CO[C@@H]1[C@@H](OC2OC(C)C(OC3CC(C)(O)C(OC(=O)CC(C)C)C(C)O3)C(N(C)C)C2O)[C@@H](CCNCC[C@@H]2C[C@H](C)[C@H](O)/C=C/C=C/C[C@H](C)OC(=O)C[C@H](OC(C)=O)[C@@H](OC)[C@@H]2OC2OC(C)C(OC3CC(C)(O)C(OC(=O)CC(C)C)C(C)O3)C(N(C)C)C2O)C[C@@H](C)[C@@H](O)/C=C/C=C/C[C@@H](C)OC(=O)C[C@H]1OC(C)=O (some centres undefined)
> 100 µg/mL | > 100 µg/mL | 50 µg/mL (≈ 60.3 µM) | > 100 µg/mL |  | > 100 µg/mL | CO[C@@H]1[C@@H](OC2OC(C)C(OC3CC(C)(O)C(OC(=O)CC(C)C)C(C)O3)C(N(C)C)C2O)[C@@H](CCN)C[C@@H](C)[C@@H](O)/C=C/C=C/C[C@@H](C)OC(=O)C[C@H]1OC(C)=O (some centres undefined)
> 100 µg/mL | > 100 µg/mL | 6.25 µg/mL (≈ 7.68 µM) | 6.25 µg/mL (≈ 7.68 µM) |  | 1.56 µg/mL (≈ 1.92 µM) | CC[C@H]1C[C@@H](C)[C@@H](O)/C=C/C=C/C[C@@H](C)OC(=O)C[C@@H](OC(C)=O)[C@H](OC)[C@H]1OC1OC(C)C(OC2CC(C)(O)C(OC(=O)CC(C)C)C(C)O2)C(N(C)C)C1O (some centres undefined)
> 100 µg/mL | > 100 µg/mL | > 100 µg/mL | > 100 µg/mL |  | 25 µg/mL (≈ 32.3 µM) | CCCC(=O)OC1C(C)OC(OC2C(C)OC(O[C@H]3[C@@H](CCN)C[C@@H](C)[C@@H](O)/C=C/C=C/C[C@@H](C)OC(=O)C[C@@H](O)[C@@H]3OC)C(O)C2N(C)C)CC1(C)O (some centres undefined)
100 µg/mL (≈ 109 µM) | 50 µg/mL (≈ 54.6 µM) | 0.78 µg/mL (≈ 0.851 µM) | 0.78 µg/mL (≈ 0.851 µM) | 0.0004 µg/mL (≈ 0.000437 µM) | < 0.1 µg/mL | CC[C@H]1OC(=O)C[C@@H](O)[C@H](C)[C@@H](O[C@@H]2O[C@H](C)[C@@H](O[C@H]3C[C@@](C)(O)[C@@H](O)[C@H](C)O3)[C@H](N(C)C)[C@H]2O)[C@@H](CC=O)C[C@@H](C)C(=O)/C=C/C(C)=C/[C@@H]1CO[C@@H]1O[C@H](C)[C@@H](O)[C@@H](OC)[C@H]1OC [TYLOSIN]
